# Screening data deposited in PubChem by Broad Institute.
# E-sel inducer: E-selectin induction on HUVECs; HUVEC E-selectin immunofluorescence imaging; normalized: neutral wells 0, TNF-alpha wells 100; 260,000 compounds, 0.37% hits; activation, % at 7.58 µM; P16581;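 active means mean E-selectin-positive cell signal at least 10% of the positive control, reached in at least 60% of replicates, without over 20% cell loss; inconclusive means no rule given, readout overlaps actives, possibly toxicity-flagged; inactive means the rest, including those meeting only one limit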
# Target sequence (P16581 whole entry, looked up): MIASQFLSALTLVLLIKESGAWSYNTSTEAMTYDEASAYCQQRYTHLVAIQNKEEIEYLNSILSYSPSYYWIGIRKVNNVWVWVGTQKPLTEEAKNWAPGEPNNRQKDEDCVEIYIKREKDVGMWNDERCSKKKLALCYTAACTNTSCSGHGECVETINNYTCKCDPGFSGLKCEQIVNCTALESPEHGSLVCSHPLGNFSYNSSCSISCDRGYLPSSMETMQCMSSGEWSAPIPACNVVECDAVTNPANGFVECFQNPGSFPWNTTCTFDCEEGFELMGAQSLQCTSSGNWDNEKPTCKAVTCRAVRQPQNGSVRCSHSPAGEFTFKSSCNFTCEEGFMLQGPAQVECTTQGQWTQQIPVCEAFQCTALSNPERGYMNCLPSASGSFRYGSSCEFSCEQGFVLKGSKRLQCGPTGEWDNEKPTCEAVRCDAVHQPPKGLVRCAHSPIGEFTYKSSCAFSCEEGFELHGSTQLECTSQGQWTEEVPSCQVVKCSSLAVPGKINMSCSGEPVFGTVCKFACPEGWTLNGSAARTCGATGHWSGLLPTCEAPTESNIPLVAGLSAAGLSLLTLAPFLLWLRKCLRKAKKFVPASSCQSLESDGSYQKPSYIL
#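 System: HUVEC, human umbilical vein endothelial cells; quantity: 3,000 cells/well; buffer or medium: EGM-2 medium, gelatin-coated wells; dosing: single-point compound dose; detection: immunofluorescence imaging; evaluation: % PE-positive cells; benchmarks: TNF-alpha, DMSO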
# Env fusion inh: blocks HIV Env-driven cell-cell fusion. HeLa-JRFL Env/CEM21 cell fusion, luciferase. inhibition, % at 12.3 µM. 360,000 compounds, 1.1% hits. AID 651610;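 active means mean replicate inhibition score of at least 50 and every replicate individually at or above 50; inconclusive means only one of the two criteria met; inactive means mean below 50 and not all replicates reaching 50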;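 further: 0% = plate neutral controls and 100% = maraviroc near 300 nM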
# F508del corr: CFTR F508del correction in bronchial cells. CFBE cells, YFP halide quenching; stimulated with forskolin plus potentiator P3; % fluorescence drop versus neutral controls. activity (quench increase), % at 7.58 µM. 350,000 compounds, 0.36% hits;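 active means mean added fluorescence quench of at least 8% versus neutral control, with both replicates also reaching 8%; inconclusive means only one of the mean or replicate conditions met; inactive means mean below 8% and not both replicates reaching 8%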;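 further: cells transiently co-express mutant CFTR-F508del with the halide-sensitive YFP; corrector assay measuring rescue of mutant channel to the surface after 24 h compound exposure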
# S100A4 inh HTS: blocks human S100A4 binding to myosin IIA peptide; P26447; S100A4/TAMRA-MyoIIA peptide fluorescence polarization; inhibition, % at 10.7 µM; 360,000 compounds, 0.14% hits; AID 652163;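 active means mean inhibition of at least 70% across replicates, with every replicate also reaching that level; inconclusive means mean inhibition reaches 70% but some replicates fall short; inactive means mean inhibition below 70%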
#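 Material: S100A4 monomer protein / Buffer or medium: 50 mM HEPES pH 7.2, 10 mM CaCl2, 100 mM KCl / Times: 5 min incubation before reading / Benchmarks: neutral control DMSO, positive control TFP / Reagent: labelled myosin peptide probe, 5 nM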
# FGF22 binding: shifts melting point of recombinant human FGF22; Q9HCT0; recombinant FGF22 thermal shift, SYPRO orange fluorescence; percent of sucrose octasulfate shift, DMSO zero; activity (Tm shift, normalised), % at 9.99 µM; 340,000 compounds, 1.5% hits; AID 651658;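 active means mean Tm shift, scaled 0 neutral to 100 positive control, at about 1.3% or above, every replicate too, limit read from the data; inconclusive means no clear call, values can overlap the other calls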
# The depositor's hits bear a star; ? = inconclusive; . = no result shown; [ ] = dose if it differs, or a comment. Sampled rows, rich in hits. Any-hit rate of the full collection: about 2.7%.
SMILES,E-sel inducer,Env fusion inh,F508del corr,S100A4 inh HTS,FGF22 binding
C[C@@H]1CN([C@@H](C)CO)C(=O)Cc2cc(NC(=O)c3ccncc3)ccc2O[C@H]1CN(C)Cc1ccc(C(F)(F)F)cc1,0,37[16.7 µM],3,.,.
O=C(Nc1ccc(Cl)c(C(F)(F)F)c1)c1ccncc1,2,-1,0,-4,0
CC(=O)N(C)C[C@@H]1Oc2ncc(C#CCc3ccccc3)cc2C(=O)N([C@@H](C)CO)C[C@H]1C,0,-2[16.7 µM],2,-8,0
O=C(Nc1ccncc1)c1ccc(Cl)c(S(=O)(=O)N2CCc3ccccc32)c1,.,90*,-6,-9,.
O=C(Nc1ccccc1)c1ccc(S(=O)(=O)N2CCCC2)cc1,.,19,.,.,.
c1ccc(Cn2c[n+](Cc3ccccc3)cn2)cc1,43*,0,-1,-2,0
Cc1ccc(-c2cnc3c(c2)C(=O)N([C@@H](C)CO)C[C@@H](C)[C@@H](CN(C)C(=O)c2ccccc2)O3)cc1,0,-27[16.7 µM],-1,-3,0
Cc1c(/C=N/NC(=O)c2cccnc2)cc(C#N)n1C,4,0,-2,9,43*
C[C@@H]1CN([C@@H](C)CO)C(=O)c2cc(NC(=O)CCCCCC(=O)Nc3ccccc3N)ccc2O[C@H]1CN(C)C(=O)Nc1ccc2c(c1)OCO2,105*,.,-5,119*,0
Cc1ccc(-c2ccc3c(c2)O[C@@H](CN(C)C(=O)Nc2ccc(C(F)(F)F)cc2)[C@@H](C)CN([C@H](C)CO)S3(=O)=O)cc1,0,38[16.7 µM],1,0,0
COc1ccccc1N(C)S(=O)(=O)c1ccc(Cl)c(C(=O)NCC2(N(C)C)CCCCC2)c1,0,95*,0,24,0
O=C(CC1C(=O)NCCN1Cc1cccc(F)c1)NC1CCC1 (configuration not stated),.,-1,-4,2,0
CN(C)C(=O)CCC(=O)N1CCCC(C(=O)c2ccc3c4c(cccc24)CC3)C1 (configuration not stated),.,80*,-2,-2,0
CNC[C@H]1OCCCC[C@H](C)Oc2ccc(NC(=O)Nc3c(C)noc3C)cc2C(=O)N([C@H](C)CO)C[C@@H]1C,0,-4[16.7 µM],-1,5,0
Cc1ccc(S(=O)(=O)N(C)C[C@@H]2Oc3ccc(NS(=O)(=O)c4ccc(Cl)cc4)cc3C(=O)N([C@@H](C)CO)C[C@H]2C)cc1,-7,64*[16.7 µM],-1,6,0
C[C@H](CO)N1C[C@H](C)[C@@H](CN(C)Cc2cccc(F)c2)Oc2ncc(C#C[C@@H](C)O)cc2C1=O,0,-9[16.7 µM],1,141*,0
COc1ccc(C(C(=O)NC(C)(C)C)N(CCC(C)C)C(=O)CCC(=O)Nc2cc(C)on2)cc1 (configuration not stated),0,69*,3,-3,0
COc1ccccc1C(O)(C(=O)NNc1ccccc1C)c1ccccc1OC,.,-73,-2,9,43*
CO[C@@H](CN(C)S(=O)(=O)c1ccc(C)cc1)[C@@H](C)CN([C@H](C)CO)S(=O)(=O)c1cccc(Cl)c1,0,.,4,1,0
C[C@H]1CN([C@@H](C)CO)C(=O)Cc2cc(NC(=O)Cn3cnnn3)ccc2O[C@@H]1CN(C)Cc1ccc(C(=O)Nc2ccccc2N)cc1,-4,.,1,-3,0
Cc1ccc(S(=O)(=O)N(C)C[C@H]2Oc3ccc(NC(=O)Cc4cn(C)c5ccccc45)cc3CC(=O)N([C@H](C)CO)C[C@H]2C)cc1,1,-6[16.7 µM],2,-28,0
C[C@@H]1CN([C@@H](C)CO)C(=O)Cc2cc(NS(=O)(=O)c3ccc(F)cc3)ccc2O[C@H]1CN(C)Cc1ccc(Cl)c(Cl)c1,0,100*[16.7 µM],-4,.,.
CC(C)NC(=O)Nc1ccc2c(c1)C(=O)N([C@@H](C)CO)C[C@@H](C)[C@@H](CN(C)Cc1ccccc1)O2,0,2[16.7 µM],-3,3,0
O=C(NCC[C@H]1CC[C@H](NS(=O)(=O)Cc2ccccc2)[C@H](CO)O1)C1CC1,0,-16[16.7 µM],-2,-48,0
COc1ccc(S(=O)(=O)N(C)C[C@@H]2Oc3ncc(-c4cccc(OC)c4)cc3C(=O)N([C@H](C)CO)C[C@@H]2C)cc1,0,7[16.7 µM],2,.,.
SMILES,E-sel inducer,Env fusion inh,F508del corr,S100A4 inh HTS,FGF22 binding
O=C([C@@H]1[C@@H](CO)[C@@H]2Cn3c(cccc3=O)[C@H]1N2Cc1cocn1)N1CCCCC1,0,7[16.7 µM],.,32,0
COCCN(C(=O)/C=C/c1ccccc1)c1c(N)n(Cc2ccccc2)c(=O)[nH]c1=O,5,-3,-1,-2,43*
C[C@H](CO)N1C[C@H](C)[C@H](CN(C)C(=O)C2CC2)OCc2ccccc2-c2c(n(C)c3ccccc23)C1=O,1,60*[16.7 µM],-2,64,0
CCOC(=O)Cc1c(Cl)c2ccccc2[nH]c1=O,.,-3,-2,-5,43*
O=c1[nH]nc(Sc2ncnc3sccc23)n1CCc1ccccc1,.,64*,.,.,.
COc1ccc(OC)c(/C=C/C(=O)OCC(=O)N2CCCC2)c1,2,.,-6,-3,0
O=C(NC1=C(Nc2ccc(Cl)cc2)C(=O)c2ccccc2C1=O)c1ccccc1,0,-31,.,-2,0
COc1ccc(CN2CCNC(=O)C2CC(=O)NCCCn2nnc3ccccc32)cc1C (configuration not stated),.,61*,0,-5,0
C[C@@H]1CCCCO[C@@H](CN(C)S(=O)(=O)c2ccccc2)[C@@H](C)CN([C@@H](C)CO)C(=O)c2cc(NC(=O)CCC(F)(F)F)ccc2O1,0,-14[16.7 µM],1,1,1
CCCCn1c(CN(C)Cc2ccccc2)nc2c1c(=O)n(C)c(=O)n2C,.,72*,.,.,.
Nc1cc2[nH]c(=O)c3ccccc3c2cc1Br,4,10,-4,-30,0
CCC(=O)N(C)C[C@H]1Oc2cc(-c3cccc(F)c3)ccc2S(=O)(=O)N([C@@H](C)CO)C[C@H]1C,0,5[16.7 µM],0,10,0
CCN1CCN(C(=O)CSc2nc(N)cc(N)n2)CC1,-2,10,0,-1,44*
Cc1nc2sc(C(c3ccco3)N3CCC(Cc4ccccc4)CC3)c(O)n2n1 (configuration not stated),-1,82*,2,0,0
COc1ccccc1N(C)S(=O)(=O)c1ccc(Cl)c(C(=O)NNC(=O)c2ccccc2O)c1,0,-2,-4,-1,0
Cc1cccc(C(=O)OCC(=O)N2c3ccccc3CC2C)c1C (configuration not stated),0,19,2,2,0
O=C1CCCc2c1cc(C(=O)Nc1ccc(Br)cn1)c(=O)n2-c1ccccc1,.,0,.,.,.
C[C@@H]1CCCCO[C@H](CN(C)S(=O)(=O)c2cccs2)[C@@H](C)CN([C@H](C)CO)C(=O)c2cc(NC(=O)Nc3ccc(C(F)(F)F)cc3)ccc2O1,0,28[16.7 µM],3,1,0
Cc1ccc(NCC(=O)N/N=C/c2ccncc2)cc1,.,8,2,-2,0
CC(C)(C)OC(=O)NCc1ccc(CNC(=O)c2[nH]cnc2C(=O)N[C@@H](Cc2ccccc2)C(=O)OC(C)(C)C)cc1,0,44,-6,-1,12*
COc1ccc2c3c([nH]c2c1)[C@@H](CO)N(Cc1ccccc1F)CC31CCN(C(=O)C2CCOCC2)CC1,0,-26[16.7 µM],-1,2,0
CCNc1nc(SC(C)C(=O)Nc2ccccc2)nc(N(C)C)n1 (configuration not stated),0,14,-3,1,43*
Cc1ccc(S(=O)(=O)N2C[C@H](O)COC[C@@H]3O[C@H](CC(=O)NCc4ccc(Cl)c(Cl)c4)CC[C@H]32)cc1,0,.,-2,-6,0
